Key:
Format in all cases: functional
[1] = tested on: Rattus norvegicus; experiment: Effect on level of total cholesterol (relative to untreated control) in cholesterol fed-male rats at 80 mg/kg/day
In short: (§1)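 Male Sprague–Dawley rats (groups of six) fed a cholic acid- and cholesterol-supplemented diet; compound mixed into the diet, given ad libitum for eight days. Lipoproteins were separated by ultracentrifugation, and cholesterol was measured by an enzymatic colorimetric method. Results are % change versus untreated controls, with significance at p < 0.05.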

[2] = tested on: Rattus norvegicus; experiment: Effect on level of triglyceride in (relative to untreated control) in cholesterol fed-male rats at 80 mg/kg/day
In short: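 Compound given in diet ad libitum for eight days to groups of six male Sprague–Dawley rats on a cholic acid and cholesterol-supplemented diet. Serum triglycerides expressed as % change relative to untreated controls, with significance at p < 0.05. Gemfibrozil served as internal positive control within each study.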

[3] = tested on: Rattus norvegicus; experiment: Effect on change in body weight gain (relative to untreated control) in cholesterol fed-male rats at 80 mg/kg/day
In short: (§2)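 Male Sprague–Dawley rats, six per group, on a cholic acid- and cholesterol-supplemented diet. Compounds were mixed into the diet and given ad libitum for eight days. Change in body weight gain is expressed as a percentage of untreated controls. Significance was set at p < 0.05 versus untreated controls.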

[4] = tested on: Rattus norvegicus; experiment: Effect on level of apolipoprotein (Apo) AI (relative to untreated control) in cholesterol fed-male rats at 80 mg/kg/day
In short: (§3)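 Six male Sprague–Dawley rats per group, fed a cholic acid/cholesterol-supplemented diet, received compound in the diet ad libitum for eight days. Serum Apo A–I was measured by SDS-PAGE or by rat competition ELISA and reported as % change versus untreated controls (p < 0.05). Gemfibrozil was the internal positive control in each study.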

[5] = tested on: Rattus norvegicus; experiment: Effect on level of high density lipoprotein cholesterol (relative to untreated control) in cholesterol fed-male rats at 80 mg/kg/day; in short: as §1
[6] = tested on: Rattus norvegicus; experiment: Effect on level of triglyceride in (relative to untreated control) in cholesterol fed-male rats at 55 mg/kg/day
In short: (§4)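 Serum triglycerides were measured in groups of six male Sprague–Dawley rats on a cholic acid/cholesterol-supplemented diet. Compound was dosed in the diet, ad libitum, for eight days. Results are % change relative to untreated controls, with significance at p < 0.05.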

[7] = tested on: Rattus norvegicus; experiment: Effect on level of total cholesterol (relative to untreated control) in cholesterol fed-male rats at 55 mg/kg/day; in short: as §1
[8] = tested on: Rattus norvegicus; experiment: Effect on level of apolipoprotein (Apo) AI (relative to untreated control) in cholesterol fed-male rats at 55 mg/kg/day; in short: as §3
[9] = tested on: Rattus norvegicus; experiment: Effect on level of high density lipoprotein cholesterol (relative to untreated control) in cholesterol fed-male rats at 55 mg/kg/day
In short: (§5)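 Cholic acid/cholesterol-fed male Sprague–Dawley rats (n = 6 per group) were dosed via diet ad libitum for eight days. Lipoproteins were separated by ultracentrifugation and HDL cholesterol was quantified by an enzymatic colorimetric method. Values are % change relative to untreated controls, with significance at p < 0.05. Gemfibrozil was the internal positive control.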

[10] = tested on: Rattus norvegicus; experiment: Effect on change in body weight gain (relative to untreated control) in cholesterol fed-male rats at 55 mg/kg/day; in short: as §2
[11] = tested on: Rattus norvegicus; experiment: Effect on level of high density lipoprotein cholesterol (relative to untreated control) in cholesterol fed-male rats at 36 mg/kg/day; in short: as §5
[12] = tested on: Rattus norvegicus; experiment: Effect on level of apolipoprotein (Apo) AI (relative to untreated control) in cholesterol fed-male rats at 36 mg/kg/day; in short: as §3
[13] = tested on: Rattus norvegicus; experiment: Effect on level of total cholesterol (relative to untreated control) in cholesterol fed-male rats at 36 mg/kg/day; in short: as §1
[14] = tested on: Rattus norvegicus; experiment: Effect on level of triglyceride in (relative to untreated control) in cholesterol fed-male rats at 36 mg/kg/day; in short: as §4
[15] = tested on: Rattus norvegicus; experiment: Effect on change in body weight gain (relative to untreated control) in cholesterol fed-male rats at 36 mg/kg/day; in short: as §2
[16] = tested on: Rattus norvegicus; experiment: Effect on level of apolipoprotein (Apo) AI (relative to untreated control) in cholesterol fed-male rats at 74 mg/kg/day; in short: as §3
[17] = tested on: Rattus norvegicus; experiment: Effect on change in body weight gain (relative to untreated control) in cholesterol fed-male rats at 74 mg/kg/day; in short: as §2
[18] = tested on: Rattus norvegicus; experiment: Effect on level of high density lipoprotein cholesterol (relative to untreated control) in cholesterol fed-male rats at 74 mg/kg/day; in short: as §1
[19] = tested on: Rattus norvegicus; experiment: Effect on level of total cholesterol (relative to untreated control) in cholesterol fed-male rats at 74 mg/kg/day; in short: as §1
[20] = tested on: Rattus norvegicus; experiment: Effect on level of triglyceride in (relative to untreated control) in cholesterol fed-male rats at 74 mg/kg/day; in short: as §4
[21] = tested on: Rattus norvegicus; experiment: Effect on level of total cholesterol (relative to untreated control) in cholesterol fed-male rats at 66 mg/kg/day; in short: as §1
[22] = tested on: Rattus norvegicus; experiment: Effect on level of high density lipoprotein cholesterol (relative to untreated control) in cholesterol fed-male rats at 66 mg/kg/day; in short: as §1
[23] = tested on: Rattus norvegicus; experiment: Effect on change in body weight gain (relative to untreated control) in cholesterol fed-male rats at 66 mg/kg/day; in short: as §2
[24] = tested on: Rattus norvegicus; experiment: Effect on level of triglyceride in (relative to untreated control) in cholesterol fed-male rats at 66 mg/kg/day; in short: as §4
[25] = tested on: Rattus norvegicus; experiment: Effect on level of apolipoprotein (Apo) AI (relative to untreated control) in cholesterol fed-male rats at 66 mg/kg/day; in short: as §3
[26] = tested on: Rattus norvegicus; experiment: Effect on level of triglyceride in (relative to untreated control) in cholesterol fed-male rats at 67 mg/kg/day; in short: as §4
[27] = tested on: Rattus norvegicus; experiment: Effect on change in body weight gain (relative to untreated control) in cholesterol fed-male rats at 67 mg/kg/day; in short: as §2
[28] = tested on: Rattus norvegicus; experiment: Effect on level of high density lipoprotein cholesterol (relative to untreated control) in cholesterol fed-male rats at 67 mg/kg/day; in short: as §1
[29] = tested on: Rattus norvegicus; experiment: Effect on level of total cholesterol (relative to untreated control) in cholesterol fed-male rats at 67 mg/kg/day; in short: as §1
[30] = tested on: Rattus norvegicus; experiment: Effect on level of apolipoprotein (Apo) AI (relative to untreated control) in cholesterol fed-male rats at 67 mg/kg/day; in short: as §3
[31] = tested on: Rattus norvegicus; experiment: Effect on level of total cholesterol (relative to untreated control) in cholesterol fed-male rats at 40 mg/kg/day; in short: as §1
[32] = tested on: Rattus norvegicus; experiment: Effect on level of high density lipoprotein cholesterol (relative to untreated control) in cholesterol fed-male rats at 40 mg/kg/day; in short: as §5
[33] = tested on: Rattus norvegicus; experiment: Effect on level of apolipoprotein (Apo) AI (relative to untreated control) in cholesterol fed-male rats at 40 mg/kg/day; in short: as §3
[34] = tested on: Rattus norvegicus; experiment: Effect on level of triglyceride in (relative to untreated control) in cholesterol fed-male rats at 40 mg/kg/day; in short: as §4
[35] = tested on: Rattus norvegicus; experiment: Effect on change in body weight gain (relative to untreated control) in cholesterol fed-male rats at 40 mg/kg/day; in short: as §2
[36] = tested on: Rattus norvegicus; experiment: Effect on level of apolipoprotein (Apo) AI (relative to untreated control) in cholesterol fed-male rats at 63 mg/kg/day; in short: as §3
[37] = tested on: Rattus norvegicus; experiment: Effect on level of total cholesterol (relative to untreated control) in cholesterol fed-male rats at 63 mg/kg/day; in short: as §1
[38] = tested on: Rattus norvegicus; experiment: Effect on change in body weight gain (relative to untreated control) in cholesterol fed-male rats at 63 mg/kg/day; in short: as §2
[39] = tested on: Rattus norvegicus; experiment: Effect on level of high density lipoprotein cholesterol (relative to untreated control) in cholesterol fed-male rats at 63 mg/kg/day; in short: as §1
[40] = tested on: Rattus norvegicus; experiment: Effect on level of triglyceride in (relative to untreated control) in cholesterol fed-male rats at 63 mg/kg/day; in short: as §4
[41] = tested on: Rattus norvegicus; experiment: Effect on level of total cholesterol (relative to untreated control) in cholesterol fed-male rats at 42 mg/kg/day; in short: as §1
[42] = tested on: Rattus norvegicus; experiment: Effect on level of triglyceride in (relative to untreated control) in cholesterol fed-male rats at 42 mg/kg/day; in short: as §4
[43] = tested on: Rattus norvegicus; experiment: Effect on change in body weight gain (relative to untreated control) in cholesterol fed-male rats at 42 mg/kg/day; in short: as §2
[44] = tested on: Rattus norvegicus; experiment: Effect on level of apolipoprotein (Apo) AI (relative to untreated control) in cholesterol fed-male rats at 42 mg/kg/day; in short: as §3
[45] = tested on: Rattus norvegicus; experiment: Effect on level of high density lipoprotein cholesterol (relative to untreated control) in cholesterol fed-male rats at 42 mg/kg/day; in short: as §5

`COc1ccc(Cl)cc1/N=C(\S)NCCO` was tested, and the Activity [1] was 66%, the Activity [2] was -27% and the Activity [3] was -38%. The Activity [4] was 30% and the Activity [5] was 106%.

In the case of `Cc1ccc(Cl)cc1/N=C(\S)NCCO`, the Activity [6] is reported as -53%, the Activity [7] is reported as 39% and the Activity [8] is reported as 48%. For the same molecule, the Activity [9] was 75% and the Activity [10] was -104%.

Molecule `COCC/N=C(\S)Nc1cc(Cl)ccc1C` has an Activity [11] of 30%, an Activity [12] of 33% and an Activity [13] of 20%. It also gave an Activity [14] of -47% and an Activity [15] of -3%.

`Cc1ccc(N/C(S)=N/CCO)cc1Cl` was tested, and the Activity [16] was -5%, the Activity [17] was -77% and the Activity [18] was 72%. It also gave an Activity [19] of 15% and an Activity [20] of -15%.

For `OCC/N=C(\S)Nc1cccc(Cl)c1`, the Activity [21] was 30%, the Activity [22] was 79% and the Activity [23] was -70%. For the same molecule, the Activity [24] was -31% and the Activity [25] was 43%.

With `Cc1c(Cl)cccc1/N=C(\S)NCCO` the Activity [26] was -16%, the Activity [27] was -56% and the Activity [28] was 63%. It also gave an Activity [29] of 10% and an Activity [30] of 27%.

`Cc1cccc(Cl)c1/N=C(\S)NCCO` was tested, and the Activity [31] was 8%, the Activity [32] was 23% and the Activity [33] was -34%. The Activity [34] was -48% and the Activity [35] was -155%.

With `Cc1ccc(C)c(N/C(S)=N/CCO)c1` the Activity [36] was 0%, the Activity [37] was 32% and the Activity [38] was -117%. The Activity [39] was 62% and the Activity [40] was -32%.

With `Cc1cc(Cl)ccc1/N=C(\S)NCCO` the Activity [41] was 17%, the Activity [42] was -8% and the Activity [43] was -229%. It also gave an Activity [44] of 18% and an Activity [45] of 53%.

With `Cc1ccc(Cl)cc1/N=C(\S)NCCS` the Activity [11] was 25%, the Activity [12] was 10% and the Activity [13] was 8%. It also gave an Activity [14] of -3% and an Activity [15] of -20%.

Reference: ChEMBL document CHEMBL1144306, “1-Hydroxyalkyl-3-phenylthioureas as novel HDL-elevating agents” (2005)
